{"source": "paper PMC4878416", "about": "(Diabetes, 2016)", "key": {"human β-cells": {"test_system": "human β-cells", "test": "EdU incorporation proliferation assay in dissociated human islet cells", "type": "cell-based", "method_in_brief": "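Human islets dissociated in Accutase (5,000 IEQ/mL, 37°C, 20 min), resuspended in CMRL complete medium and seeded at ~30,000 (96-well) or ~15,000 (384-well) cells per well. EdU was present throughout the 6-day treatment, including FK506 cotreatment. Cells were fixed (3% PFA), permeabilised (0.2% Triton X-100) and stained for C-peptide and DAPI. EdU+ β-cells were scored by automated imaging and manually; 4 wells, 9 fields each; mean ± SD; two-tailed t test vs DMSO.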"}, "tyrosine kinase TXK": {"biological_target": "T1, tyrosine kinase TXK (Homo sapiens, UniProt P42681)", "T1 sequence (P42681 1-527)": "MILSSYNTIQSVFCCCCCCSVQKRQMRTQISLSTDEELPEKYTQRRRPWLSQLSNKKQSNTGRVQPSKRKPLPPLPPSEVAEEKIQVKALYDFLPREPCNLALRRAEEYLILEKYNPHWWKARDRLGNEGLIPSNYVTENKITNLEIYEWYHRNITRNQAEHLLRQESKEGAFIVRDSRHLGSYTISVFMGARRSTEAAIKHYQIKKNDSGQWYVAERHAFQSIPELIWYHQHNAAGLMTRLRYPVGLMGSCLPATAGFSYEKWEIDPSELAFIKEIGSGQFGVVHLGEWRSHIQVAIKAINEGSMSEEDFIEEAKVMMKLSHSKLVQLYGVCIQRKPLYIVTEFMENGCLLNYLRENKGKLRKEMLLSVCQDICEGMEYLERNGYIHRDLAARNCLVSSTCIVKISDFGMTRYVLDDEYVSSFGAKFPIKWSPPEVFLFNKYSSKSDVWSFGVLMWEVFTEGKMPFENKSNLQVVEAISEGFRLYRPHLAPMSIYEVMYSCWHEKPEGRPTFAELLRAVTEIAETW", "test": "Human kinome profiling, TXK", "type": "biochemical", "details": "read-out: remaining activity TXK", "method_in_brief": "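Human kinases profiled by commercial providers under their standard protocols; ATP within 15 μmol/L of the apparent KM for each enzyme.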"}, "adenosine kinase": {"biological_target": "adenosine kinase", "details": "read-out: IC50 adenosine kinase; cited from earlier work"}, "DYRK1A": {"biological_target": "DYRK1A (Homo sapiens, UniProt Q13627)", "test": "Biochemical assay for DYRK1A activity using the purified catalytic domain"}, "[1]": {"test_system": "human islet cells (all cell types)", "details": "cited from earlier work"}, "[2]": {"test_system": "p27KIP phosphorylation (S10)", "test": "Western blot of p27KIP phosphorylation", "type": "cell-based, rat", "details": "INS-1E cells, 24 or 48 h, 10 μmol/L harmine or 0.5 μmol/L 5-IT", "method_in_brief": "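Cells were treated after overnight attachment and lysed in RIPA buffer. Western blots were probed for p27KIP S10 phosphorylation, with actin as loading control.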"}}}
{"molecule": "Nc1ncnc2nc(-c3ccc(N4CCOCC4)nc3)cc(-c3cccc(Br)c3)c12", "note": "[ABT-702, 4-amino-5-(3-bromophenyl)-7-(6-morpholinopyridin-3-yl)pyrido[2,3-d]pyrimidine]", "values": [{"measurement": "effect on EdU incorporation", "setting": "human β-cells; tested up to 20 μmol/L, 6-day treatment", "value": "no effect"}, {"measurement": "remaining activity at 0.5 µM", "setting": "tyrosine kinase TXK", "value": 60, "unit": "%"}, {"measurement": "IC50", "setting": "adenosine kinase", "value": 1.7, "unit": "nM"}]}
{"molecule": "COc1ccc2c3c([nH]c2c1)C(C)=NCC3", "note": "[harmaline]", "values": [{"measurement": "effect on EdU incorporation versus vehicle", "setting": "human β-cells; 6-day treatment", "value": "no effect"}, {"measurement": "activity toward DYRK1A", "setting": "DYRK1A", "value": "no activity"}]}
{"molecule": "C=CC[C@@H]1/C=C(\\C)C[C@H](C)C[C@H](OC)[C@H]2O[C@@](O)(C(=O)C(=O)N3CCCC[C@H]3C(=O)O[C@H](/C(C)=C/[C@@H]3CC[C@@H](O)[C@H](OC)C3)[C@H](C)[C@@H](O)CC1=O)[C@H](C)C[C@@H]2OC", "note": "[FK506]", "values": [{"measurement": "effect of cotreatment on 5-IT-induced EdU-positive β-cells", "setting": "human β-cells; 1 μmol/L FK506 with 1 μmol/L 5-IT", "value": "completely blocked"}, {"measurement": "effect of cotreatment on harmine-induced EdU-positive β-cells", "setting": "human β-cells; 1 μmol/L FK506 with 10 μmol/L harmine", "value": "completely blocked"}]}
{"molecule": "COC(=O)C1=C(C)NC(C)=C([N+](=O)[O-])C1c1ccccc1C(F)(F)F", "note": "(stereo not shown) [Bay K8644]", "values": [{"measurement": "cellular proliferation in human islet cell culture", "setting": "[1]", "value": "induces nonspecific cellular proliferation"}]}
{"molecule": "COc1ccc2c(c1)[nH]c1c(C)nccc12", "note": "[harmine]", "values": [{"measurement": "effect on EdU-positive cells", "setting": "human β-cells; 5 and 10 μmol/L, 6-day treatment", "value": "dose-dependent increase"}, {"measurement": "p27KIP phosphorylation", "setting": "[2]", "value": "decrease"}]}
